pKi: −log10 of the molar value. Activity calls are given as the source filed them. The rule behind the calls is not given here.
What was measured:
Format in all cases: tissue-based
[1] = biological target: Kappa-type opioid receptor (Rattus norvegicus) (UniProt P34975); test: (§1) Displacement of [3H]U69593 from kappa opioid receptor in rat brain homogenate after 1 hr by liquid scintillation counting
[2] = biological target: Mu-type opioid receptor (Rattus norvegicus) (UniProt P33535); test: (§2) Displacement of [3H]DAMGO from mu opioid receptor in rat brain homogenate after 1 hr by liquid scintillation counting
Procedure, shortened: (§3)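 Competition with 12 concentrations of test compound, 1 h at 25°C; terminated by rapid vacuum filtration through GF/B filters presoaked in 0.5% polyethyleneimine. Bound radioactivity counted by liquid scintillation; Ki by Cheng-Prusoff.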

[3] = biological target: Delta-type opioid receptor (Rattus norvegicus) (UniProt P33533); test: (§4) Displacement of [3H]DPDPE from delta opioid receptor in rat brain homogenate after 1 hr by liquid scintillation counting
Mu-type opioid receptor = Mu-type opioid receptor (Rattus norvegicus, UniProt P33535); test: as §2; procedure, shortened: as §3
[4] = biological target: Kappa-type opioid receptor (Rattus norvegicus, UniProt P34975); test: as §1
[5] = biological target: Delta-type opioid receptor (Rattus norvegicus, UniProt P33533); test: as §4
Chain of Delta-type opioid receptor (P33533 whole entry): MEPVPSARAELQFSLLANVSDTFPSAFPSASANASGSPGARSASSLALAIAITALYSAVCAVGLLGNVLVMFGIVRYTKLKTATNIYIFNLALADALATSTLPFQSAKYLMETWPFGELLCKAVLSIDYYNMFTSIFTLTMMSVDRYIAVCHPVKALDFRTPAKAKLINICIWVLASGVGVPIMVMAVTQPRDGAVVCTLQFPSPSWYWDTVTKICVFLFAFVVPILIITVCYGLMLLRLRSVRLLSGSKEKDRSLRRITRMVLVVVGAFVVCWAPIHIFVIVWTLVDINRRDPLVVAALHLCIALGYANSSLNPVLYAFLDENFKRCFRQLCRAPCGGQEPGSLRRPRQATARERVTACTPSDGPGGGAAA

Chain of Mu-type opioid receptor (P33535 whole entry): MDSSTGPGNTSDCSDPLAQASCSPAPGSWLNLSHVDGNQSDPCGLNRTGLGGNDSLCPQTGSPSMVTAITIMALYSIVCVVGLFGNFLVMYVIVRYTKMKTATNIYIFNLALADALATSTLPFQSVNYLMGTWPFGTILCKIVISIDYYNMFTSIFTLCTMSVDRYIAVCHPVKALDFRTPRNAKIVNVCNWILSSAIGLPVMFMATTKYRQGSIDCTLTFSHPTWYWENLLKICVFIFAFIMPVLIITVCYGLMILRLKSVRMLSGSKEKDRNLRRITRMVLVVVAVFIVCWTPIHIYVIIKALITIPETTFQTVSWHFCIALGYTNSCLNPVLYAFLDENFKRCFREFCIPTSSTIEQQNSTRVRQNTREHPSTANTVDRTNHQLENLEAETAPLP
Chain of Mu-type opioid receptor (Rattus norvegicus) (P33535 whole entry): as above
Chain of Delta-type opioid receptor (Rattus norvegicus) (P33533 whole entry): as the sequence (P33533 whole entry) above
Chain of Kappa-type opioid receptor (Rattus norvegicus) (P34975 whole entry): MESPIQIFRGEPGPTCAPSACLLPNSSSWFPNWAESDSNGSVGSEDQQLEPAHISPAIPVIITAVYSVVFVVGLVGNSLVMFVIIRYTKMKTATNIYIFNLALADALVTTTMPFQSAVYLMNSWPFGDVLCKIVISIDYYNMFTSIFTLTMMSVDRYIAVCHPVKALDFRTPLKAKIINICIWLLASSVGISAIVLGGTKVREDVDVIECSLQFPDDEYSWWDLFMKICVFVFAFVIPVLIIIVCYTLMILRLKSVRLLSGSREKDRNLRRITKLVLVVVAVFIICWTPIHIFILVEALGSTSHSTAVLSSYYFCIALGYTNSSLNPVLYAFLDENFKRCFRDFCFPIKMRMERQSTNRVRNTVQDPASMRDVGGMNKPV
Chain of Kappa-type opioid receptor (P34975 whole entry): as above

Row | SMILES | Activity [1] | Activity [2] | Activity [3] | pKi (Mu-type opioid receptor) | pKi [4] | pKi [5]
1 | c1ccc(CCCOCCN2CCCCCC2)cc1 | inactive | inactive | inactive | – | – | –
2 | C=CCN(CC=C)CCOCCCc1ccccc1 | inactive | – | inactive | < 5.00 | – | –
3 | CCCN(CCC)CCOC/C=C/c1ccccc1 | – | – | – | < 5.00 | – | –
4 | CCN(CC)CCOC/C=C/c1ccccc1 | – | – | – | < 5.00 | – | –
5 | CN(CCOCCCc1ccccc1)CCc1ccccc1 | – | – | – | 5.64 | < 5.00 | –
6 | CN(CCOC/C=C/c1ccccc1)CCc1ccccc1 | – | – | – | 5.77 | < 5.00 | 5.16
7 | C=CCN(CC=C)CCOC/C=C/c1ccccc1 | inactive | – | inactive | < 5.00 | – | –
8 | CN(CCCc1ccccc1)CCOCCCc1ccccc1 | – | – | – | 5.82 | < 5.00 | 5.18
9 | CCCCN(CCCC)CCOCCCc1ccccc1 | – | – | – | 5.60 | < 5.00 | < 5.00
10 | CCN(CC)CCOCCCc1ccccc1 | – | – | – | < 5.00 | – | –
11 | CCCCN(CCCC)CCOC/C=C/c1ccccc1 | – | – | – | 5.60 | < 5.00 | < 5.00
12 | CN(C)CCOC/C=C/c1ccccc1 | – | – | – | < 5.00 | – | –
13 | CN(CCOC/C=C/c1ccccc1)Cc1ccccc1 | – | – | – | 5.52 | < 5.00 | < 5.00
14 | C(=C\c1ccccc1)/COCCN1CCCCCC1 | – | – | – | < 5.00 | – | –
15 | CCCN(CCC)CCOCCCc1ccccc1 | – | – | – | < 5.00 | – | –
16 | C(=C\c1ccccc1)/COCCN1CCCCC1 | inactive | inactive | inactive | – | – | –
17 | c1ccc(CCCOCCN2CCCCC2)cc1 | inactive | inactive | inactive | – | – | –
18 | C(=C\c1ccccc1)/COCCN1CCCC1 | inactive | inactive | inactive | – | – | –
19 | CN(CCCc1ccccc1)CCOC/C=C/c1ccccc1 | – | – | – | – | < 5.00 | < 5.00
20 | CCN(CC)C(=O)COC/C=C/c1ccccc1 | – | – | – | < 5.00 | – | –
21 | CCN(CC)C(=O)COCCCc1ccccc1 | – | – | – | < 5.00 | – | –
22 | CN(CCOCCCc1ccccc1)Cc1ccccc1 | – | – | – | 5.56 | < 5.00 | < 5.00
23 | CN(C)CCOCCCc1ccccc1 | – | – | – | < 5.00 | – | –
24 | c1ccc(CCCOCCN2CCCC2)cc1 | inactive | inactive | inactive | – | – | –

Reference: ChEMBL document CHEMBL2046286, “Deconstructing 14-phenylpropyloxymetopon: minimal requirements for binding to mu opioid receptors” (Bioorg Med Chem, 2012)
